The list is not random: actives were taken first. Their share in the collection is about 1.6%.
proCasp3 act – activates human procaspase-3 | activation, % at 8.5 µM | 0.11% of 330,000 active | P42574 | recombinant procaspase-3 D3A, Ac-DEVD-pNA absorbance 405 nm;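 active = activation above the mean of all tested compounds plus 3 SD, cut at about 21% in these data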
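material = Procaspase-3 D3A mutant | probe or stimulus = Ac-DEVD-pNA | compound = single dose, 8.5 µM nominal compound, 0.8% DMSO | timing = 1 h preincubation, 2 h reaction | measured by = 405 nm absorbance of p-nitroaniline, reads at 0 and 120 min | benchmarks = DMSO-only low control, 5 µM PC-3 D3A high control | repeats = singlicate, each compound tested once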
PLCg1 inh – inhibitors of human phospholipase C gamma1; 0.84% of 370,000 active; inhibition, % at 12.2 µM; P19174; purified PLC-gamma1, fluorogenic substrate, fluorescence
procasp7 counter – counter-screen: procaspase-7 (human) activation; activation, % at 8.5 µM; P55210; recombinant procaspase-7, Ac-DEVD-pNA absorbance 405 nm; D23A/D198A/D206A triple mutant, cannot self-cleave; scale: DMSO 0, 5 µM enzyme 100; 0.093% of 330,000 active;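 active = percent activation above the screen-wide mean plus 3 SD, cut at about 25% in these data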
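Detection: p-Nitroaniline absorbance at 405 nm, read at 0 and 120 min; system: Uncleavable procaspase-7 mutant enzyme; evaluation: % activation from two-timepoint absorbance difference, scaled to controls; times: 1 h enzyme–compound preincubation and 2 h substrate reaction, both 25 °C; buffer or medium: Zinc-free HEPES pH 7.4 with 300 mM NaCl, 0.01% Triton X-100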
sPLA2-III inh – Inhibits HGIII-sPLA2 liposome hydrolysis, primary screen; Q9NZ20; inhibition, % at 12.2 µM; 0.56% of 370,000 active; QFRET BODIPY PC-A2 liposome hydrolysis, fluorescence;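 active = inhibition above mean plus 3 SD of compounds lying within the high and low control bounds, cut at about 19% in these data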
Target sequence (Q9NZ20 whole entry, looked up): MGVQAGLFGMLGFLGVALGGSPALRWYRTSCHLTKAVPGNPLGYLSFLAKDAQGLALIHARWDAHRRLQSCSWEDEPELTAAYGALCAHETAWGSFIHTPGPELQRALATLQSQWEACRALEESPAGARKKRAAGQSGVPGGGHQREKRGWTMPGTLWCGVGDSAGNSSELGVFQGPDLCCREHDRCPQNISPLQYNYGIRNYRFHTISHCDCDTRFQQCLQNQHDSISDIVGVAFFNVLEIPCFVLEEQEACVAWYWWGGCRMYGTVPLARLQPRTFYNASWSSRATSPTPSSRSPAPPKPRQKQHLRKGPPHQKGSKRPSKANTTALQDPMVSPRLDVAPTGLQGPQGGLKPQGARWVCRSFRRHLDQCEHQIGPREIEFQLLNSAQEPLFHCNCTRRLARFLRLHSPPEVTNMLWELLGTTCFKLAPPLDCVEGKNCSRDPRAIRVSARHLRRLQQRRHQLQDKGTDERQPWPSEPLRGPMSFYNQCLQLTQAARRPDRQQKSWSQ
PLC-beta3 inh – blocks human PLC-beta3 enzyme activity; inhibition, % at 12.2 µM; 0.18% of 370,000 active; AID 720704; Purified PLC-beta3, fluorogenic substrate, fluorescence; Q01970; in the data active = inhibition above about 11%
PLCgamma1 ctr – counter-screen for PLC-beta3 inhibitors: inhibitors of human PLC-gamma1. shares compounds with PLCg1 inh. purified PLC-gamma1, fluorogenic substrate, fluorescence. inhibition, % at 12.3 µM. 3.1% of 3,300 active
PLCbeta3 conf – human PLC-beta3 inhibition, confirmation | shares compounds with PLCg1 inh | purified PLC-beta3, fluorogenic substrate fluorescence | inhibition, % at 12.3 µM | 1% of 3,300 active; in the data active = inhibition above about 11%
Each line names hits and unclear results; the compound was inactive in the other large screens (follow-up assays come after a bar, where shown). Cut-off read from the data, not from the text of the source, unless noted: active = inhibition above about 9.5%; inactive = the rest.

CNc1c(NS(=O)(=O)c2ccc(OC)c(Cl)c2)c(=O)oc2ccccc12	PLCg1 inh 11 | PLCgamma1 ctr inactive | PLCbeta3 conf inactive
CC(=O)Nc1ccc(Sc2ccc([N+](=O)[O-])o2)cc1	PLCg1 inh 10 (no result: proCasp3 act, procasp7 counter) | PLCgamma1 ctr inactive | PLCbeta3 conf inactive
CSc1nc(N)c(C(=O)NC2CCCCC2)s1	PLCg1 inh 12 | PLCgamma1 ctr 9.6 | PLCbeta3 conf inactive
O=C(c1ccc(NC2=NC3CS(=O)(=O)CC3S2)cc1)N1CCN(Cc2ccccc2)CC1 (stereo unspecified)	PLCg1 inh 9.8 | PLCgamma1 ctr inactive | PLCbeta3 conf inactive
C=CC[C@@H](CC(=O)N(CCO)Cc1ccccc1)C(=O)N[C@@H](COC(=O)[C@H](CC=C)CC(=O)OC(C)(C)C)Cc1c[nH]c2ccccc12	none
CC(C)(C)c1ccc(OCC(O)CN2CCN(C(=O)c3ccccc3)CC2)cc1 (stereo unspecified)	PLCg1 inh 13.9 | PLCgamma1 ctr inactive | PLCbeta3 conf inactive
O=C(CCSCCc1ccccn1)Nc1ccc(Br)cc1F	none
O=C(c1cc(COc2ccc(F)cc2Cl)on1)N(CCO)Cc1cccs1	none
O=C(NCCc1ccccn1)c1cccc(S(=O)(=O)N2CCc3ccccc32)c1	none
CCCNC(=O)c1ccc2c(c1)nc(C)n2-c1cccc(C)c1	PLCg1 inh 12.6 | PLCgamma1 ctr inactive | PLCbeta3 conf inactive
O=C(Nc1ccccc1)Nc1cccc(Cl)c1Cl	PLCg1 inh 15.9 | PLCgamma1 ctr inactive | PLCbeta3 conf inactive
Cc1ccccc1OCCCCc1c(C)n[nH]c1C	none
COc1ccc(CCNC(=O)c2c(O)c3c([nH]c2=O)CCCC3)cc1	PLCg1 inh 11.1 | PLCgamma1 ctr inactive | PLCbeta3 conf inactive
CCOC(=O)C1CCCN(C(=O)c2cccc(S(=O)(=O)N(Cc3ccccc3)c3ccccc3OC)c2)C1 (stereo unspecified)	PLCg1 inh 9.7 | PLCgamma1 ctr inactive | PLCbeta3 conf inactive
CC(=O)c1sc(NC(=O)C2CC(=O)N(Cc3ccccc3)C2)nc1-c1ccccc1 (stereo unspecified)	none
C#CCNC(=O)C[C@H]1C[C@@]2(C(=O)OC)C(=C[C@H](C(C)(C)C)O[C@@H]2C)N(CCCCCCCC)C1=O	none (no result: proCasp3 act, procasp7 counter)
O=C(O)c1cnn2c(-c3ccc(F)cc3)ccnc12	none
COc1ccc(/C=N/Nc2nnc(Cc3ccc(OC)c(OC)c3)c(=O)[nH]2)cc1	PLCg1 inh 13.8 | PLCgamma1 ctr inactive | PLCbeta3 conf inactive
CCCN(C(=O)CSc1nc2c(cnn2-c2ccccc2)c(=O)[nH]1)C1CCS(=O)(=O)C1 (stereo unspecified)	none
O=C(Cc1ccc(F)cc1)Nc1nccs1	none
C=CCC[C@@H](Cc1ccc(F)cc1)C(=O)OC[C@@H](NC(=O)[C@@H](CC=C)CC(=O)N[C@H](CO)Cc1ccccc1)C(C)(C)C	PLCg1 inh 11 | PLCgamma1 ctr inactive | PLCbeta3 conf inactive
CS(=O)(=O)N1CCN(c2ccccc2NC(=O)c2ccc([N+](=O)[O-])o2)CC1	PLCg1 inh 9.9 | PLCgamma1 ctr inactive | PLCbeta3 conf inactive
CCN(C(=O)CSc1nc2c(cnn2-c2ccccc2)c(=O)[nH]1)C1CCS(=O)(=O)C1 (stereo unspecified)	PLCg1 inh 9.7 | PLCgamma1 ctr inactive | PLCbeta3 conf inactive
Cc1c(C(=O)OCC(=O)c2c(N)n(CC(C)C)c(=O)n(C)c2=O)oc2ccccc12	PLC-beta3 inh 46 | PLCgamma1 ctr inactive | PLCbeta3 conf inactive
COc1ccc(NC(=O)c2cc(-c3cc(F)ccc3OCC3CCCO3)n[nH]2)cc1OC (stereo unspecified)	PLCg1 inh 12 (no result: proCasp3 act, procasp7 counter) | PLCgamma1 ctr inactive | PLCbeta3 conf inactive
CCOc1ccc(S(=O)(=O)NCCC(=O)N2CC(C)OC(C)C2)cc1 (stereo unspecified)	none
CCOCCCNC(=O)/C(C#N)=C/c1cc(OC)c(O)c([N+](=O)[O-])c1	PLCg1 inh 13 | PLCgamma1 ctr inactive | PLCbeta3 conf inactive
CCOC(=O)C1CCN(CC(O)COc2ccc(C(C)(C)C)cc2)CC1 (stereo unspecified)	none
CC(=O)N1CCC(CCCC2CCN(C(C)=O)CC2)CC1	none
CSc1ccccc1NC(=O)Cn1c(-c2cscn2)nc2ccccc21	PLCg1 inh 9.8 | PLCgamma1 ctr inactive | PLCbeta3 conf inactive
CCCCCCN1C[C@@H](O)[C@H](n2cc(COC(=O)c3ccccc3)nn2)C[C@@H]1c1ccc(OC)cc1	none (no result: proCasp3 act, procasp7 counter)
O=C(Nc1c2c(nn1-c1ccc(F)cc1)CS(=O)C2)c1ccc(S(=O)(=O)N2CCOCC2)cc1 (stereo unspecified)	none
O=C(NCc1ccccn1)c1ccc(Cl)c(S(=O)(=O)N2CCCCCC2)c1	PLCg1 inh 9.9 | PLCgamma1 ctr inactive | PLCbeta3 conf inactive
C/C=C/c1cccc(-c2nc(C(=O)N3CCOCC3)cc3c2[C@@H](CCO)N(C(=O)NC(C)C)C3)c1	none (no result: proCasp3 act, procasp7 counter)
O=S(=O)(N1CCOCC1)N1CCCN(S(=O)(=O)N2CCOCC2)CC1	PLCg1 inh 11 | PLCgamma1 ctr inactive | PLCbeta3 conf inactive
O=C1Nc2ccccc2Oc2cc([N+](=O)[O-])cc(Oc3ccccc3)c21	none
CC(C)Oc1ccc(CN2CCC2(C)C(=O)NCc2cccc3ccccc23)cc1 (stereo unspecified)	none (no result: proCasp3 act, procasp7 counter)
O=C(CNC(=O)c1cnccn1)Nc1ccc(F)c(F)c1F	PLCg1 inh 11 | PLCgamma1 ctr inactive | PLCbeta3 conf inactive
CN[C@@H](CO)C(=O)NC[C@H]1O[C@@H](n2cc(C)c(=O)[nH]c2=O)C[C@@H]1O	none (no result: proCasp3 act, procasp7 counter)
O=C(CN1C(=O)/C(=C/c2ccccc2)SC1=S)N1CCN(CCc2ccccn2)CC1	none
Cc1ccc(-n2c(Cc3cccs3)nnc2SCC(=O)Nc2cccc3ccccc23)cc1	PLCg1 inh 13 (no result: proCasp3 act, procasp7 counter) | PLCgamma1 ctr inactive | PLCbeta3 conf inactive
CC(=O)Nc1cnc(NC(=O)c2cccc(F)c2)cc1C	PLC-beta3 inh 10.9 | PLCgamma1 ctr inactive | PLCbeta3 conf inactive
Cc1ccccc1NC(=O)C(C)Sc1nnc(CN2CCCC2)n1Cc1ccccc1 (stereo unspecified)	PLCg1 inh 10 (no result: proCasp3 act, procasp7 counter) | PLCgamma1 ctr inactive | PLCbeta3 conf inactive
CC(=O)NC1c2ccccc2C(=O)N1Cc1ccccc1 (stereo unspecified)	PLCg1 inh 11 | PLCgamma1 ctr inactive | PLCbeta3 conf inactive
C[C@H]1CN([C@@H](C)CO)C(=O)CCCn2nncc2CO[C@@H]1CN(C)Cc1ccccc1C(F)(F)F	none (no result: proCasp3 act, procasp7 counter)
O=C(O)c1ccccc1-c1nc(-c2ccccc2)c(-c2ccccc2)[nH]1	none
COC(=O)Cn1cnc2sc(C)c(S(=O)(=O)N3CCN(c4ccccc4OC)CC3)c2c1=O	PLCg1 inh 10 | PLCgamma1 ctr inactive | PLCbeta3 conf inactive
CCCOc1ccc(CC(=O)NCCc2ccccc2)cc1OC	PLCg1 inh 11.7 | PLCgamma1 ctr inactive | PLCbeta3 conf inactive
Cc1ccc(C)c(N2CCN(CCCc3ccccc3)CC2)c1	none (no result: proCasp3 act, procasp7 counter)

High-throughput results: PubChem BioAssay, The Scripps Research Institute Molecular Screening Center
